The source made the active and inactive calls. The calls are words filed in the database; no cut-off is given here.
Legend:
Cantagalo virus [1] = experiment: Antiviral activity against Cantagalo virus in african green monkey BSC40 cells assessed inhibition of viral plaque number at 50 uM after 48 hrs post infection; assay type: functional; settings: BSC-40, 48 h
Cantagalo virus [2] = experiment: Antiviral activity against Cantagalo virus in african green monkey BSC40 cells assessed inhibition of viral plaque formation at 100 uM after 48 hrs post infection; assay type: functional; settings: BSC-40, 48 h
[3] = Cytotoxicity against african green monkey BSC40 cells assessed as reduction in cell viability at 100 uM for 24 hrs by neutral red assay; assay type: cell-based; settings: chlorocebus aethiops, bsc-40, 24 h
How it was run: (§1)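 Confluent BSC-40 cells exposed to compound for 24 h at 37 °C, 0.5% DMSO control. Neutral red (50 µg/mL) added for 3 h at 37 °C, then 50% methanol with 1% acetic acid for 20 min at room temperature. OD 490 nm read; uptake proportional to viable cells.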

[4] = Cytotoxicity against african green monkey BSC40 cells assessed as change in cell morphology at 100 uM for 24 hrs by neutral red assay; assay type: cell-based; settings: chlorocebus aethiops, bsc-40, 24 h
Cantagalo virus [5] = experiment: Antiviral activity against Cantagalo virus in african green monkey BSC40 cells assessed inhibition of viral yield at 50 uM after 24 hrs post infection by plaque assay; assay type: functional; settings: BSC-40, 24 h
[6] = Cytotoxicity against african green monkey BSC40 cells assessed as cell viability at 50 uM for 24 hrs by neutral red assay; assay type: cell-based, BSC-40; settings: chlorocebus aethiops, read-out: Activity; how it was run: as §1
[7] = Cytotoxicity against african green monkey BSC40 cells assessed as non-viable cells at 50 uM for 24 hrs by neutral red assay; assay type: cell-based; settings: chlorocebus aethiops, bsc-40, 24 h; how it was run: as §1
[8] = Cytotoxicity against african green monkey BSC40 cells assessed as non-viable cells at 100 uM for 24 hrs by neutral red assay; assay type: cell-based; settings: chlorocebus aethiops, bsc-40, 24 h; how it was run: as §1
Cantagalo virus [9] = experiment: Antiviral activity against Cantagalo virus replication in BSC-40 cells assessed as inhibition of viral protein accumulation at 50 uM after 24 hrs post infection by Western blot; assay type: functional, organism-based
Cantagalo virus [10] = experiment: Antiviral activity against Cantagalo virus replication in african green monkey BSC40 cells assessed as inhibition of viral protein accumulation after 24 hrs post infection by Western blot; assay type: functional, organism-based; settings: BSC-40
Cantagalo virus [11] = experiment: Antiviral activity against Cantagalo virus in african green monkey BSC40 cells assessed as inhibition of viral protein accumulation at 100 uM after 24 hrs post infection by Western blot; assay type: functional, BSC-40; design: scale not given: the % may be the effect or the level left
Cantagalo virus [12] = experiment: Antiviral activity against Cantagalo virus in african green monkey BSC40 cells assessed inhibition of viral yield at 100 uM after 24 hrs post infection by plaque assay; assay type: functional, BSC-40; design: scale not given: the % may be the effect or the level left
Vaccinia virus = experiment: Antiviral activity against Vaccinia virus; assay type: functional, organism-based; settings: Orthopoxvirus vaccinia
Cowpox virus = experiment: Antiviral activity against Cowpox virus; assay type: functional, organism-based

## CCOC(=O)c1nnn(Nc2ccc(F)cc2)c1C
Cantagalo virus [1]
  inhibition at 50 µM: 9.42%

## CCOC(=O)c1nnn(Nc2ccc(Br)cc2)c1C
Cantagalo virus [1]
  inhibition at 50 µM: 34.4%
Cantagalo virus [2]
  inhibition at 100 µM: 84.6%
[3]
  Activity: 52.6%
[4]
  Activity: Toxic

## CCOC(=O)c1nnn(Nc2ccccc2)c1C
Cantagalo virus [1]
  inhibition at 50 µM: 15.2%

## Cc1c(C(=O)NN)nnn1Nc1ccc(Cl)cc1
Cantagalo virus [1]
  inhibition at 50 µM: 3.79%

## Cc1c(C(=O)NN)nnn1Nc1cc(Cl)ccc1Cl
Cantagalo virus [1]
  inhibition at 50 µM: 9.71%

## Cc1c(C(=O)NN)nnn1Nc1ccc(Br)cc1
Cantagalo virus [1]
  inhibition at 50 µM: 8.4%

## Cc1c(C(=O)NN)nnn1Nc1ccccc1
Cantagalo virus [1]
  inhibition at 50 µM: 6.1%

## CCOC(=O)c1nnn(Nc2cc(Cl)ccc2Cl)c1C
Cantagalo virus [1]
  inhibition at 50 µM: 47.2%
Cantagalo virus [5]
  inhibition at 50 µM: 67.5%
[6]
  viability at 24 h, 50 µM: 60%

## Cc1c(C(=O)NN)nnn1Nc1ccc(F)cc1
Cantagalo virus [1]
  inhibition at 50 µM: 48.3%
Cantagalo virus [5]
  inhibition at 50 µM: 55.7%
[7]
  Activity: 10%
[8]
  Activity: 30%
Cantagalo virus [9]
  Activity: Active
Cantagalo virus [10]
  Activity: Dose-dependent effect
Cantagalo virus [11]
  Activity: 71.2%
Cantagalo virus [12]
  Activity: 80%

## Nc1ccn(C[C@@H](CO)OCP(=O)(O)O)c(=O)n1 [CIDOFOVIR]
Vaccinia virus
  EC50: 10 µM

## O=C(NN1C(=O)[C@@H]2[C@@H]3C=C[C@@H]([C@H]4C[C@@H]34)[C@@H]2C1=O)c1ccc(C(F)(F)F)cc1 [TECOVIRIMAT]
Vaccinia virus
  EC50: < 0.5 µM
Cowpox virus
  EC50: < 0.5 µM

## CCOC(=O)c1nnn(Nc2ccc(Cl)cc2)c1C
Cantagalo virus [1]
  inhibition at 50 µM: 11%

— ChEMBL document CHEMBL1153622, “Antiviral evaluation of N-amino-1,2,3-triazoles against Cantagalo virus replication in cell culture” (Eur J Med Chem, 2009)
